ALR H2O2 inh – inhibitors of human ALR sulfhydryl oxidase, primary screen, biochemical, H2O2 detection, HRP-luminol luminescence, single point. purified ALR, DTT oxidation. inhibition, % (test concentration not listed). 290,000 tested, 3.8% active;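 active = mean replicate inhibition above about 79%, with every replicate also reaching it, limit read from the data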
Target sequence (P55789 whole entry, looked up): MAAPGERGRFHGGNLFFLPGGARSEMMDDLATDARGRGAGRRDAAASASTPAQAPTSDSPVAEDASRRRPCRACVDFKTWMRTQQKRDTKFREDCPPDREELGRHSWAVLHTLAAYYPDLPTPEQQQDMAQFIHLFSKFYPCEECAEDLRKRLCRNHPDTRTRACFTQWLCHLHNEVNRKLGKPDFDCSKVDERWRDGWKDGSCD
Dyrk1A ADPGlo – rat Dyrk1A kinase inhibitors, primary screen, biochemical, single point, plate reader. inhibition, % at 12.5 µM. 310,000 tested, 0.43% active. ADP-Glo luminescence, NFATc1 peptide; in the data active = inhibition above about 50%;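 note: plate controls were vehicle with enzyme for no effect and no enzyme for full effect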
CAL PDZ FP-1 – CAL PDZ peptide-binding inhibitors, primary screen, biochemical, fluorescence polarization, Cer-tagged CAL PDZ, HTS; Golgi-associated PDZ and coiled-coil motif-containing protein (Homo sapiens), Q9HD26; inhibition, % at 20 µM; AID 504414, 2011; purified CAL PDZ, TMR-peptide fluorescence polarization, 1 h; 330,000 tested, 0.02% active;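 active = highest replicate inhibition of at least 40%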;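 note: plate controls were DMSO neutral control wells for no effect and unlabeled competitor peptide control wells for full effect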
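Material – purified CerCALP PDZ construct · Detection – FP readout, S and P plane fluorescence · Measure – percent inhibition from loss of millipolarization · Controls – unlabelled peptide for full inhibition, DMSO wells as neutral · Probe or stimulus – TMR-labelled reporter peptide T*-PRC34 bound in PDZ groove · Times – 1 h at RT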
Rtt109 HAT inh – inhibitors of C. albicans Rtt109/Vps75 HAT, primary screen, biochemical, ThioGlo CoA-SH fluorescence, plate reader; purified Rtt109/Vps75, 4 h; Histone acetyltransferase RTT109 (Candida albicans (strain SC5314 / ATCC MYA-2876)), …; inhibition, % at 34.9 µM; 330,000 tested, 0.16% active;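 active = inhibition of at least 50% in every replicate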
Target sequence (Q5AAJ8 whole entry, looked up): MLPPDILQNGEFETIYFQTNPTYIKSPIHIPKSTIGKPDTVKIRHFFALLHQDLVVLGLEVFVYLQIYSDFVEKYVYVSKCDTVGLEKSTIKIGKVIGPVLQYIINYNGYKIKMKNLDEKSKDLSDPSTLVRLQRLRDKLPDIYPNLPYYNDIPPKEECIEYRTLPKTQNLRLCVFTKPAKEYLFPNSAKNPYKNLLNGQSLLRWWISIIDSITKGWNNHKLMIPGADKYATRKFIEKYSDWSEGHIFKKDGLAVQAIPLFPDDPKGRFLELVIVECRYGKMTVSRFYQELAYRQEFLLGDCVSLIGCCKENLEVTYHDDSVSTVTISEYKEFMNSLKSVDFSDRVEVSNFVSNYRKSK
CAL PDZ FP-2 – untagged CAL PDZ binding inhibitors, primary screen, biochemical, fluorescence polarization, HTS; Golgi-associated PDZ and coiled-coil motif-containing protein (Homo sapiens), Q9HD26; purified CAL PDZ, TMR-peptide fluorescence polarization, 1 h; inhibition, % at 24.9 µM; 300,000 tested, 0.92% active; AID 602252, 2012;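 active = mean inhibition of at least 30% with at least half of replicates also reaching 30%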;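 note: 0% = DMSO neutral control and 100% = excess unlabeled competitor peptide PRC23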
* marks the source's active call; other numbers are inactive results; nt = no result shown. In the library only some 4.3% were active in any assay of this set; here they are far more common.

SMILES | ALR H2O2 inh | Dyrk1A ADPGlo | CAL PDZ FP-1 | Rtt109 HAT inh | CAL PDZ FP-2
CC(NC(=O)C(=O)N1CCOCC1)C(c1cccs1)N1CCN(c2ccc(F)cc2)CC1 (stereo not drawn) | 98* | 4 | -1 | -3 | nt
Cc1cccc(Nc2nc(CC(=O)O)cs2)c1 | 30 | -4 | 0 | 0 | -1
Nc1c(C=C2C=CC(=O)C=C2)c(=O)nc2sc(CC(=O)N3CCOCC3)nn12 | 98* | -2 | -1 | 11 | -1
O=S(=O)(NCCCN1CCN(c2ccccc2F)CC1)c1cccc2cccnc12 | 95* | 2 | 0 | -4 | nt
COc1cccc(N2CCN(C(=O)c3cc(C)oc3C)CC2)c1 | 90* | 3 | 0 | -4 | -1
CCN(CC)C(=O)CSc1nc2ccc(NC(=O)CSc3nccn3C)cc2s1 | 99* | 5 | -2 | nt | -5
C=C(C)CSc1nnc([C@@H]2CCCN2)o1 | 1 | nt | 0 | 9 | 42*
O=C(O)c1cc(NCc2ccccc2C(F)(F)F)ccc1N1CCOCC1 | 68 | -4 | 0 | -4 | nt
C[c-]1[c-](C)[c-](C)[c-](C)[c-]1C.[Fe].c1cc2nccc(N3CCCC3)[c-]2c1 (stereo not drawn) | 94* | -2 | 0 | -2 | 3
O=C(Nc1ccc2c(c1)OCO2)c1cc(-c2cccnc2)nc2ccccc12 | -59 | 6 | 0 | -2 | 40*
COc1ccc(CNC(=O)C(c2ccco2)N(C(=O)CNS(=O)(=O)c2ccccc2)c2ccccc2C)cc1 (stereo not drawn) | -5 | 8 | -1 | 12 | 92*
Cc1ccc(NCN2C(=O)C3C4C=CC(C4)C3C2=O)cc1 (stereo not drawn) | 62 | -4 | -1 | -13 | nt
O=C(N/N=C/c1ccccn1)c1sc2ccccc2c1Cl | -13 | 64* | -4 | 41 | -3
COC(=O)c1ccccc1NC(=O)Cn1cnc2c(cnn2-c2ccccc2)c1=O | -2 | -7 | 0 | 1 | nt
CCOc1cc(/C=C/c2cc(C(F)(F)F)[nH]c(=O)n2)ccc1O | 99* | -1 | -3 | -5 | -1
COc1ccc(C(=O)NC(=S)NNC(=O)c2ccncc2)cc1Br | 99* | 7 | -2 | 12 | nt
CCOC(=S)SCC(=O)Nc1ncc(C)s1 | 99* | 3 | -4 | 47 | -1
CC(c1n[nH]c(=S)n1-c1ccc(F)cc1)N1CCCCC1 (stereo not drawn) | 91* | nt | 13 | -2 | -4
CC(C)OCC(O)CCc1n[nH]c(=S)n1-c1ccccc1 (stereo not drawn) | 88* | 6 | 0 | -3 | -2
CC(/C=N/n1c(-c2ccco2)n[nH]c1=S)=C\c1ccccc1 | 55 | -2 | 0 | 15 | -1
CC(=O)NC(Cc1c[nH]c2ccccc12)C(=O)OCC(=O)Nc1ccc2c(c1)OCO2 (stereo not drawn) | 89* | 3 | -3 | -4 | 4
Cc1cccc(-c2nc3sc(C)cc3c(=O)o2)c1 | 97* | -8 | -1 | -6 | 6
COC(=O)c1ccc(NC(=O)C2CC3CCC2C3)cc1 (stereo not drawn) | 1 | 5 | -3 | -14 | 32*
CCCc1cc(C(=O)N2CCCC(N3CCN(c4ccc(F)cc4)CC3)C2)no1 (stereo not drawn) | 98* | 7 | -2 | -7 | 0
COc1ccccc1NC(=S)N(CCN1CCOCC1)Cc1ccccc1F | 5 | 0 | 0 | -3 | 2
SMILES | ALR H2O2 inh | Dyrk1A ADPGlo | CAL PDZ FP-1 | Rtt109 HAT inh | CAL PDZ FP-2
COc1ccc(NS(=O)(=O)c2cc([N+](=O)[O-])ccc2N/N=C\c2c(C)[nH]c3ccccc23)cc1 | 1 | -2 | -1 | 1 | -2
O=C(Cc1ccc(F)cc1)Nc1ccccc1N1CCCC1 | 89* | -2 | -2 | 6 | 1
CCN(CC)c1ccc(NC(=O)C2CCCN(S(=O)(=O)c3cccnc3)C2)c(C)c1 (stereo not drawn) | 99* | 9 | 0 | 5 | -2
CCc1ccc(CNC(=O)C2CCCN(c3nnc(C)c4c(C)n(-c5ccccc5)nc34)C2)cc1 (stereo not drawn) | -1 | 0 | -2 | 13 | 64*
COc1nccnc1NS(=O)(=O)c1ccc(NC(=S)NC(=O)c2ccccc2)cc1 | 87* | 14 | -1 | -2 | -5
O=[N+]([O-])c1cccnc1N1CCOCC1 | -27 | -4 | -2 | -7 | -3
O=C(COc1ccc(Cl)c2cccnc12)N1CCOCC1 | -1 | 2 | 0 | -3 | 115*
Cc1cc(C(=O)N/N=C/c2c(CO)cnc(C)c2O)c2ccccc2n1 | 42 | -1 | -3 | 9 | -4
O=S(=O)(O)c1cccc2cccc(Nc3ccccc3)c12 | 99* | -2 | -2 | -11 | 0
CCn1c(SCc2nc3ccccc3s2)nnc1-c1ccccc1 | 94* | 1 | -1 | 6 | -1
Cc1nc(SCC(=O)N2CCN(c3ccccc3)CC2)c2oc3ccccc3c2n1 | nt | 4 | -1 | 15 | 64*
CCCC(c1nnnn1Cc1ccc(OC)cc1)N1CCN(C(=O)c2ccco2)CC1 (stereo not drawn) | 8 | -2 | 0 | 5 | nt
CC1(c2ccc3ccccc3c2)NC(=O)N(CC(=O)N2CCN(Cc3ccccc3)CC2)C1=O (stereo not drawn) | 2 | -3 | -1 | 23 | -1
Cc1ccccc1-n1c(-c2csc(C)c2C)n[nH]c1=S | 5 | -4 | -1 | -3 | -4
Cc1ccccc1C(=O)Nc1ccc(C(=O)N/N=C/c2ccc(O)c(Br)c2)cc1 | 41 | 2 | -2 | 12 | 0
Cc1ccc(CNC(=O)CN(C)S(=O)(=O)c2ccc3c(c2)n(C)c(=O)c(=O)n3C)cc1 | -5 | 0 | -2 | -1 | nt
Cn1c(=O)c(Nc2ccc(O)cc2)c2c3c(cccc31)C(=O)c1ccccc1-2 | 69 | 24 | 1 | 1 | -4
Cc1ccc(C)c(N2CCN(Cc3nnnn3C3CCCCC3)CC2)c1 | -2 | -8 | 0 | -1 | 3
CN(C)c1ccc(Nc2nc(N)c3ccccc3n2)cc1 | 99* | 47 | 3 | 1 | -6
CC(NC(=O)CSc1nc(=O)cc(N)n1CCc1ccccc1)c1ccccc1 (stereo not drawn) | nt | 3 | nt | 0 | -2
CCN1CCN(C(=O)c2ccc3c(c2)N(Cc2ccc(C)cc2)CCS3)CC1 | 99* | 0 | -2 | -16 | -3
Cc1ccc(/C=C2/N=C(c3ccccc3)NNC2=O)cc1 | 21 | nt | nt | nt | nt
Cc1ccc(CC(=O)Nc2nc3ccccc3s2)cc1 | -1 | nt | -3 | 10 | 0
